Source: ChEMBL document CHEMBL1909503, “Protective effects of luteolin against apoptotic liver damage induced by D-galactosamine/lipopolysaccharide in mice” (2011)
Activity calls are given as the source filed them. The rule behind the calls is not given here.

Tests used:
Mus musculus [1] = experiment: Hepatoprotective activity in GalN/LPS -stimulated ICR mouse assessed as decrease in Bid expression level at 200 mg/kg, ip administered 1 hr prior to GalN/LPS challenge measured after 3 hrs of GalN/LPS injection by Western blotting; type: functional, organism-based; set-up: dose 200 mg/kg
Summary of the method: (§1)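 Male ICR mice (25–30 g), fasted overnight, water ad libitum. Compound suspended in 10% Tween 80–saline, given ip 1 h before ip GalN (700 mg/kg) plus E. coli 026:B6 LPS (10 μg/kg) in PBS. Liver homogenized in lysis buffer; 10 μg protein per lane on 10% SDS-PAGE, semidry transfer to nitrocellulose, blocked in 5% skim milk/TBS. Overnight 4 °C primary antibody; β-actin reference. 8–10 mice per group.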

Mus musculus [2] = experiment: Hepatoprotective activity in GalN/LPS -stimulated ICR mouse assessed as decrease in caspase-3 activity at 200 mg/kg, ip administered 1 hr prior to GalN/LPS challenge measured after 8 hrs of GalN/LPS injection relative to control; type: functional; set-up: scale not given: the % may be the effect or the level left; settings: route intraperitoneal
Summary of the method: (§2)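 Liver taken 8 h after GalN (700 mg/kg)/LPS (10 μg/kg) ip, homogenized in 25 mM Tris, 5 mM MgCl2, 1 mM EGTA with protease inhibitors; 40000g supernatant, 10 mM DTT added. 30 μg protein preincubated 15 min at room temperature in HEPES/EDTA/NaCl/Triton/DTT buffer, then 200 μM peptide substrate (DEVD for caspase-3, IETD for caspase-8) at 37 °C; fluorescence (400/490 nm) read at 120 min; expressed as % of control.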

Mus musculus [3] = experiment: Hepatoprotective activity in GalN/LPS -stimulated ICR mouse assessed as decrease in caspase-8 activity at 200 mg/kg, ip administered 1 hr prior to GalN/LPS challenge measured after 8 hrs of GalN/LPS injection relative to control; type: functional; set-up: scale not given: the % may be the effect or the level left; settings: route intraperitoneal; summary of the method: as §2
Mus musculus [4] = experiment: Hepatoprotective activity in GalN/LPS -stimulated ICR mouse assessed as decrease in serum alanine amino transferase level at 200 mg/kg, ip administered 1 hr prior to GalN/LPS challenge measured after 8 hrs of GalN/LPS injection; type: functional; settings: route intraperitoneal
Summary of the method: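 Fasted male ICR mice given compound ip in 10% Tween 80–saline 1 h before ip GalN (700 mg/kg)/LPS (10 μg/kg) in PBS. Blood sampled 8 h after challenge; serum ALT measured with an automatic analyzer, reported in U/L. 8–10 mice per group.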

Mus musculus [5] = experiment: Hepatoprotective activity in GalN/LPS -stimulated ICR mouse assessed as decrease in ratio of phosphorylated BimL protein expression level at 200 mg/kg, ip administered 1 hr prior to GalN/LPS challenge measured after 3 hrs of GalN/LPS injection by Western blotting; type: functional, organism-based; set-up: dose 200 mg/kg; summary of the method: as §1
Mus musculus [6] = experiment: Hepatoprotective activity in ip dosed ICR mouse assessed as reduction in GalN/LPS-induced mortality at 200 mg/kg, ip administered 1 hr prior to GalN/LPS challenge measured after 24 hrs of GalN/LPS injection; type: functional, organism-based; set-up: dose 200 mg/kg
Summary of the method: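 15 male ICR mice per group received compound (25–200 mg/kg) in 10% Tween 80–saline ip 1 h before ip GalN 700 mg/kg plus E. coli 026:B6 LPS 10 μg/kg in PBS; survival monitored over 24 h after challenge.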

Mus musculus [7] = experiment: Hepatoprotective activity in GalN/LPS-stimulated ICR mouse assessed as decrease in ratio of phosphorylated Bim EL protein expression level at 200 mg/kg, ip administered 1 hr prior to GalN/LPS challenge measured after 3 hrs of GalN/LPS injection by Western blotting; type: functional, organism-based; set-up: dose 200 mg/kg; summary of the method: as §1
Mus musculus [8] = experiment: Hepatoprotective activity in GalN/LPS -stimulated ICR mouse assessed as reduction in phosphorylated JNK p-46 expression level at 200 mg/kg, ip administered 1 hr prior to GalN/LPS challenge measured after 3 hrs of GalN/LPS injection by Western blotting; type: functional, organism-based; set-up: dose 200 mg/kg; summary of the method: as §1
Mus musculus [9] = experiment: Hepatoprotective activity in GalN/LPS -stimulated ICR mouse assessed as decrease in serum TNFalpha level at 200 mg/kg, ip administered 1 hr prior to GalN/LPS challenge measured after 1 hr of GalN/LPS injection by ELISA; type: functional; settings: route intraperitoneal
Summary of the method: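 Male ICR mice dosed ip (10% Tween 80–saline) 1 h before ip GalN 700 mg/kg plus LPS 10 μg/kg. Serum TNF-α quantified 1 h after challenge by mouse ELISA kit following kit instructions. 8–10 mice per group.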

Mus musculus [10] = experiment: Hepatoprotective activity in GalN/LPS -stimulated ICR mouse assessed as suppression of TRADD expression level at 200 mg/kg, ip administered 1 hr prior to GalN/LPS challenge measured after 3 hrs of GalN/LPS injection by Western blotting; type: functional, organism-based; set-up: dose 200 mg/kg; summary of the method: as §1
Mus musculus [11] = experiment: Hepatoprotective activity in GalN/LPS -stimulated ICR mouse assessed as reduction in phosphorylated JNK p-54 expression level at 200 mg/kg, ip administered 1 hr prior to GalN/LPS challenge measured after 3 hrs of GalN/LPS injection by Western blotting; type: functional, organism-based; set-up: dose 200 mg/kg; summary of the method: as §1
Mus musculus [12] = experiment: Hepatoprotective activity in GalN/LPS -stimulated ICR mouse assessed as reduction in number of apoptotic hepatocytes at 200 mg/kg, ip administered 1 hr prior to GalN/LPS by TUNEL assay; type: functional, organism-based; set-up: dose 200 mg/kg; settings: Hepatocyte
Summary of the method: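 Liver sections from male ICR mice pretreated ip 1 h before GalN (700 mg/kg)/LPS (10 μg/kg). Apoptotic hepatocytes detected with an in situ TUNEL kit; TUNEL-positive cells counted microscopically across 200 histological fields.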

Mus musculus [13] = experiment: Hepatoprotective activity in GalN/LPS -stimulated ICR mouse assessed as suppression of cytochrome c level at 200 mg/kg, ip administered 1 hr prior to GalN/LPS challenge measured after 8 hrs of GalN/LPS injection by Western blotting; type: functional, organism-based; set-up: dose 200 mg/kg
Summary of the method: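 Male ICR mice; compound in 10% Tween 80–saline ip 1 h before ip GalN 700 mg/kg/LPS 10 μg/kg; liver taken 8 h later. Cytosolic fraction prepared by NE-PER extraction. 50 μg cytosolic protein run on 12% SDS-PAGE, blotted to nitrocellulose, blocked with 5% nonfat milk/PBS, probed 1 h at room temperature with monoclonal anti-cytochrome c, β-actin as reference, HRP secondary. 8–10 mice per group.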

Mus musculus [14] = experiment: Hepatoprotective activity in GalN/LPS -stimulated ICR mouse assessed as decrease in Bax expression level at 200 mg/kg, ip administered 1 hr prior to GalN/LPS challenge measured after 3 hrs of GalN/LPS injection by Western blotting; type: functional, organism-based; set-up: dose 200 mg/kg; summary of the method: as §1
Mus musculus [15] = experiment: Hepatoprotective activity in ICR mouse assessed as reduction in GalN/LPS-induced mortality at 200 mg/kg, ip administered 1 hr prior to GalN/LPS challenge measured after 24 hrs of GalN/LPS injection; type: functional, organism-based; set-up: dose 200 mg/kg; scale not given: the % may be the effect or the level left
Summary of the method: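 Male ICR mice (25–30 g), fasted overnight with water ad libitum. Pretreatment ip, suspended in 10% Tween 80–saline, 1 h before ip GalN (700 mg/kg) plus E. coli 026:B6 LPS (10 μg/kg) in PBS. Survival monitored for 24 h after GalN/LPS; 15 mice per group.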

Row | Compound | inhibition (Mus musculus [1]) | Activity (Mus musculus [2]) [%] | Activity (Mus musculus [3]) [%] | Activity (Mus musculus [4]) [U/L] | inhibition (Mus musculus [5]) | Activity (Mus musculus [6]) | inhibition (Mus musculus [7]) | inhibition (Mus musculus [8]) | Activity (Mus musculus [9]) [pg/mL] | inhibition (Mus musculus [10]) | inhibition (Mus musculus [11]) | Activity (Mus musculus [12]) | inhibition (Mus musculus [13]) | inhibition (Mus musculus [14]) | Activity (Mus musculus [15]) [%]
1 | O=c1cc(-c2ccc(O)c(O)c2)oc2cc(O)cc(O)c12 [LUTEOLIN] | Active | 251.7 | 176.8 | 1059 | Active | Dose-dependent effect | Active | Active | 574.2 | Active | Active | Active | Active | Active | 
2 | SILYMARIN |  |  |  |  |  |  |  |  |  |  |  |  |  |  | 13.3
